Bioassay records (PubChem)
SKKanGAS inh: inhibitors of SKKanGAS S. pyogenes growth in kanamycin (SK-promoter or general growth effect) | inhibition, % at 7.5 µM | actives 1.3% (n = 300,000) | BacTiter-Glo, 6 h;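 active means mean replicate score, as percent of positive control median, at least 50; inconclusive means mean below 50 but one replicate at or above 50; inactive means mean and every replicate below 50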;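 further: strain carries kanamycin resistance gene driven by streptokinase promoter and grows in 40 µg/ml kanamycin; loss of luminescence reflects streptokinase promoter inhibition or plain growth inhibition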
Beta apoptosis: beta cell apoptosis inhibition; INS-1E cytokine-induced death, ATP luminescence, 48 h; percent of positive-control rescue, neutral wells zero; protection from apoptosis, % (test concentration not listed); actives 0.8% (n = 300,000); AID 435005;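 active means Every replicate reaches about 75%, or at least half do and their mean reaches it too, limit read from the data; inconclusive means At least half of replicates reach the limit but their mean does not; inactive means Under half of replicates reach the limit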;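 further: higher means more ATP so stronger rescue from cytokine killing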
Calb FLC: affects C. albicans growth with fluconazole | growth inhibition, % (concentration not given with the values) | C. albicans CaCi-2 (fluconazole-resistant clinical isolate) + fluconazole, Alamar Blue growth, 48 h | actives 0.57% (n = 300,000);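 active means growth inhibition above about 58% in most replicates, limit read from the data, passing the limit was not always enough; inconclusive means exactly half the replicates above a set limit; inactive means most replicates below a set limit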;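 further: all wells also contain fluconazole at 8 µg/ml as a sub-toxic cotreatment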
T cruzi inh: blocks replication of Trypanosoma cruzi; T. cruzi beta-gal in NIH3T3, luminescence, 90 h; inhibition, % (no concentration beside the values); actives 1.4% (n = 300,000); AID 1885;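 active means mean inhibition across valid replicates above about 55%, limit read from the data; inconclusive means mean below that limit but half or more replicates reach it; inactive means mean below it, under half of replicates reach it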;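 further: signal also drops with host cell toxicity which is not excluded here; higher percent means less beta-gal luminescence so fewer parasites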
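Incubation – ≥90 h infection period, 3 h prior cell attachment · System – NIH/3T3 fibroblasts plus reporter T. cruzi · Doses – compound pinned at 50 nL/well, DMSO · Read-out basis – percent inhibition of parasite-derived β-gal signal · Signal – luminescent β-galactosidase signal after 60 min lysis · Also added – 5000 T. cruzi trypomastigotes/well · Medium – Low-serum DMEM with 2% FBS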
Mdm2-MdmX inh: inhibitors of human Mdm2/MdmX interaction; actives 3% (n = 330,000); O15151+Q00987; inhibition, % at 8 µM; AID 485346; SaOS-2 split-luciferase Mdm2/MdmX complementation, luminescence;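 active means inhibition of at least 50% at 8 µM in the primary screen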
Target sequence (O15151 whole entry, looked up): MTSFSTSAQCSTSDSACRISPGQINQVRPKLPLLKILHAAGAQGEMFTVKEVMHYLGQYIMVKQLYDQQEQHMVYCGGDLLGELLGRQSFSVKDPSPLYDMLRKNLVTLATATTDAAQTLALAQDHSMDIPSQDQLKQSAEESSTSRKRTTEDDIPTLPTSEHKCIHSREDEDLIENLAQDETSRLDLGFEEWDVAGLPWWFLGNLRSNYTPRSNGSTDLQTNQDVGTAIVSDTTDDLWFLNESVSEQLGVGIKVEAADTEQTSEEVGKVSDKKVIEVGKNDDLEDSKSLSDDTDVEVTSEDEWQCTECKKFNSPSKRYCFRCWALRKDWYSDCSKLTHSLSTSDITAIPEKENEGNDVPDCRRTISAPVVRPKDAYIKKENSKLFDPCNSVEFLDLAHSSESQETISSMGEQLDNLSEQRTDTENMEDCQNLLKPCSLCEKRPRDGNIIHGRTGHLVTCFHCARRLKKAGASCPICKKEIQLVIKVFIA
Target sequence (Q00987 whole entry, looked up): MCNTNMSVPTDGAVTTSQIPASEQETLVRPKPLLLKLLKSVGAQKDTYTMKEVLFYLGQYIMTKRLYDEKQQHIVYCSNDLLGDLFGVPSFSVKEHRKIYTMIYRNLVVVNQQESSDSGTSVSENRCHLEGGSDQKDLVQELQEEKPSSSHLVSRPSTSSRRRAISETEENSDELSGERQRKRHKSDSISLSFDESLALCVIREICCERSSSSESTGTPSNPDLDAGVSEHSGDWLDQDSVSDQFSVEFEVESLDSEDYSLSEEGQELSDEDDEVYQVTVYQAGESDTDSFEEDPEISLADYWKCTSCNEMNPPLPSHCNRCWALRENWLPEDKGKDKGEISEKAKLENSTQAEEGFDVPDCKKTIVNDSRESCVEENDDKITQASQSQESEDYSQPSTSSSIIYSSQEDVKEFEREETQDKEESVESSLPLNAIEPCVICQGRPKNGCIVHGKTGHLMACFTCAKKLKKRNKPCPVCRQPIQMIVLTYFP
CSC inhib: cancer stem cell inhibition; actives 1.1% (n = 300,000); inhibition, % at 7.5 µM; AID 2717; cancer stem cell-like cells viability, luminescence; in the data active means inhibition above about 75%; inconclusive means no clear call, values can overlap the other calls; tested in HMLE shEcad cells
Mdm2 MdmX conf: human Mdm2/MdmX binding inhibition, confirmed | luminescent assay | inhibition, % at 8 µM | shares compounds with Mdm2-MdmX inh | actives 55% (n = 10,000); in the data active means inhibition above about 40%
FLuc counter: inhibits full-length luciferase, flagging false Mdm2/MdmX hits | shares compounds with Mdm2-MdmX inh | SaOS-2 full-length luciferase counterscreen, luminescence | inhibition, % at 8 µM | actives 77% (n = 6,200) | AID 504607;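 active means mean inhibition at 8 µM reaching about 37%, which flags the compound as non-specific, limit read from the data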;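 further: p53-null SaOS-2 cells with luciferase driven by a doxycycline-inducible promoter; compound on cells about two nights before reading with doxycycline added after day one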
A number is an active result; – = inactive; ? = inconclusive; · = no result given. The list is not random: actives were taken first. Their share in the collection is about 5.7%.

SMILES | SKKanGAS inh | Beta apoptosis | Calb FLC | T cruzi inh | Mdm2-MdmX inh | CSC inhib | Mdm2 MdmX conf | FLuc counter
CC(=O)c1ccc(N2CCN(C(=O)c3cc(-c4ccncc4)nc4ccc(Cl)cc34)CC2)cc1 | – | – | – | – | 62.9 | – | – | ·
CCN1C(=O)CSC1=Nc1cccc(C(=O)O)c1 | – | – | – | – | – | – | · | ·
CC1CN(S(=O)(=O)c2ccc(NC(=O)c3cc(-c4ccccc4O)n[nH]3)cc2)CC(C)O1 (stereo not drawn) | – | – | – | – | 58.0 | – | – | ·
CCC(NC(=O)Nc1nnc(C(F)(F)F)s1)(C(F)(F)F)C(F)(F)F | 117.8 | 124.1 | ? | 62.4 | 91.2 | – | 90.2 | –
CCOC(=O)N1CCN(C(=O)/C(=C/c2ccc(N(C)C)cc2)NC(=O)c2ccccc2)CC1 | · | – | · | · | – | · | · | ·
COc1ccc(-c2oc(=O)c3cc(OC)c(OC)cc3c2-c2ccc3c(c2)OCO3)cc1 | · | – | · | · | – | – | · | ·
COc1ccc(NC(=O)CSc2ccc3c4c(cccc24)C(=O)c2ccccc2-3)cc1 | – | – | – | – | 57.6 | – | – | ·
C=CCOC(=O)C1=C(C)NC(SCC(N)=O)=C(C#N)C1c1ccc(C)cc1 (stereo not drawn) | – | – | – | – | – | – | · | ·
COCCN(C(=S)Nc1ccc(OC)cc1)C1CCN(C(C)=O)CC1 | – | – | – | – | – | – | · | ·
O=C1C=C(Nc2cccc3cccnc23)c2ccccc2C1=O | 63 | – | 101 | – | 63 | – | 57 | 70
C=CCN1C(=O)c2ccc(C(=O)N(CCC)CC(=O)Nc3ccccc3C)cc2C1=O | – | – | – | – | – | – | · | ·
CC1=C(C(=O)OCc2ccccc2)N2C(=O)[C@@H](NC(=O)COc3ccccc3)[C@H]2SC1 | – | – | – | – | – | – | · | ·
Oc1ccc(CN2CCCc3ccccc32)c2cccnc12 | – | 103 | – | – | 79 | – | 76 | 43
COc1ccc(S(=O)(=O)NCC(c2cccnc2)N2CCN(C)CC2)cc1OC (stereo not drawn) | – | – | – | – | – | – | · | ·
C=CCN(CC=C)C(=S)NC(=O)c1ccc(OC)cc1 | – | – | – | – | – | – | · | ·
COC(=O)c1ccc(NC(=S)N2CCN(Cc3ccccc3)CC2)cc1 | – | – | – | – | – | – | · | ·
CN(C)c1ccc(N2C(=NC(=O)CCC3CCCC3)SC3CS(=O)(=O)CC32)cc1 (stereo not drawn) | – | – | – | – | – | – | · | ·
NC(=O)Cn1c(=O)n(CCc2ccccc2)c(=O)c2c3c(sc21)CCCC3 | – | – | – | – | 58 | – | – | ·
COc1ccc2c(-c3cnc(N4CCOCC4)nc3)c(-c3ccc(S(C)(=O)=O)cc3)sc2c1 | · | – | · | · | 68.4 | – | – | ·
Oc1ccccc1C1NN=C(c2ccccc2)S1 (stereo not drawn) | – | · | – | – | – | – | · | ·
CCO[C@H]1OC(C(N)=O)=C[C@@H](C(C)(C)C)[C@@H]1CCCO | – | – | – | – | – | – | · | ·
COc1ccc(-c2nc(-c3ccc(O)cc3O)cs2)cc1OC | – | · | ? | – | · | · | · | ·
O=C(Nc1cccc([N+](=O)[O-])c1)c1cc(S(=O)(=O)N2CCOCC2)cs1 | – | – | – | – | – | – | · | ·
COc1ccc(/C=N/OCC(=O)Nc2cc(C)on2)cc1OC | – | – | – | – | – | – | · | ·
O=C(c1cc(COc2ccc(F)cc2Cl)on1)N1CC2C[C@@H]3CC1C[C@H](C2)C3 | – | – | – | ? | – | – | · | ·
SMILES | SKKanGAS inh | Beta apoptosis | Calb FLC | T cruzi inh | Mdm2-MdmX inh | CSC inhib | Mdm2 MdmX conf | FLuc counter
O=C(c1ccccc1)N1CCN(CCc2ccccn2)CC1 | – | · | – | – | – | – | · | ·
O=C(NN=Cc1c(F)c(F)c(F)c(F)c1F)c1ccc(NS(=O)(=O)c2cccs2)cc1 | · | – | · | · | 53.0 | – | – | ·
COc1cccc2c1C(CO)N1C(C#N)C3CC(C(=O)O)C(C1C2)N3C (stereo not drawn) | · | – | · | · | 100.3 | – | 100.2 | 52.3
Cc1ccc(OCCNC(=O)c2cncc(Br)c2)cc1C | – | – | – | – | 60 | – | 48 | 60
O=C(Nc1ccc(S(=O)(=O)N2CCCC2)cc1)c1ccc([N+](=O)[O-])o1 | · | – | · | · | 67 | – | – | ·
Cc1cc(F)ccc1S(=O)(=O)Nc1ccccc1C(=O)Nc1ccccc1-c1nc2ccccc2[nH]1 | 58 | 116 | ? | – | 96 | 79 | 92 | 51
O=C(O)[C@@H]1Cc2ccccc2N1 | – | – | – | – | – | – | · | ·
COc1cccc(CN(C)C(=O)CSCC(=O)Nc2cc(C)on2)c1OC | – | – | – | – | – | – | · | ·
COc1cc2c(cc1NC(=O)c1ccc(C(C)(C)C)cc1)CCCC2 | – | – | – | – | 69.1 | – | 74.2 | 61.9
Cc1ccc(NC(=S)N(CCCN2CCCC2)Cc2cccn2Cc2ccc(Cl)cc2)cc1Cl | – | – | – | – | 75.7 | 143.8 | – | 57.9
CCCCC(=NCCc1c(C)[nH]c2ccccc12)C1=C(O)CC(c2ccccc2)CC1=O (stereo not drawn) | – | – | – | – | 57 | – | 45 | 59
Cc1cc(Cl)c2oc(C(=O)N3CCN(c4ccncc4)CC3)c(C)c2c1 | – | – | – | 61 | 90 | 83 | 51 | 57
CNC(=O)NCC12CC3CC(CC(C3)C1)C2 | – | – | – | – | – | – | · | ·
CC(C)C[C@@]12C(=O)N(c3ccc(Br)cc3)C(=O)N1[C@H](c1ccc(Br)cc1)[C@@H]1C(=O)N(C(C)(C)C)C(=O)[C@@H]12 | – | – | – | – | 60.2 | – | 70.5 | 51.9
O=C(c1cccc2nccnc12)N1CCCC(Nc2ccc(F)c(F)c2)C1 (stereo not drawn) | – | – | – | – | – | – | · | ·
CCOC(=O)N1CCN(S(=O)(=O)Cc2ccccc2)CC1 | – | – | – | – | – | – | · | ·
Cc1nc(-c2cccc(NS(=O)(=O)c3ccccc3)c2)cs1 | – | – | – | – | – | – | · | ·
N/C(=N\OC(=O)C12CC3CC(CC(C3)C1)C2)c1ccncc1 | – | · | – | – | 84 | – | – | ·
C=CC[C@@H](CC(=O)N(CCO)Cc1ccccc1)C(=O)NC[C@@H](OC(=O)[C@@H](CC=C)Cc1ccc(F)cc1)c1ccccc1 | · | – | · | · | 55 | – | – | ·
O=c1c2ccccc2nc2n1CCCCC2 | – | – | – | – | – | – | · | ·
CCOc1ccc2nc(-c3ccccc3)nc(SCC(=O)Nc3ncc(C)s3)c2c1 | – | – | – | – | 75 | – | – | ·
